IDE cell activ: activators of human insulin-degrading enzyme in cells | hit rate 0.073% among 340,000 | HEK cells, FAbeta-B cleavage, fluorescence polarization; 0% vehicle, 100% cell-free pure enzyme wells | activation, % at 5.96 µM;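 active = activation above the mean of all tested compounds plus 3 SD, set per screening campaign, cut at about 17% in these data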
IDE inh: inhibits human insulin-degrading enzyme in HEK cells | hit rate 0.41% among 320,000 | AID 434962 | inhibition, % at 5.59 µM | FAbetaB cleavage, fluorescence polarization;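 active = percent inhibition above the average of all tested compounds plus 3 SD, set per screening campaign, cut at about 16% in these data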;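 also: IDE supplied by intact live HEK cells; FP after avidin binding of uncleaved biotin substrate so inhibition keeps polarization high; 0% = DMSO wells and 100% = 60 µM reference IDE inhibitor Ii1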
ARFGAP1 inhibitor: rat ARFGAP1 inhibition. Arfgap1-stimulated ARF1 GTP hydrolysis, GDP FP detection. hit rate 0.26% among 360,000. inhibition, % at 16.5 µM. AID 651572;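 active = inhibition above a per-plate limit, mean inhibition of low control wells plus 3 SD, cut at about 25% in these data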;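 also: 0% = DMSO wells with enzyme and 100% = wells lacking Arfgap1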
Target sequence (Q62848 1-136 limits assumed): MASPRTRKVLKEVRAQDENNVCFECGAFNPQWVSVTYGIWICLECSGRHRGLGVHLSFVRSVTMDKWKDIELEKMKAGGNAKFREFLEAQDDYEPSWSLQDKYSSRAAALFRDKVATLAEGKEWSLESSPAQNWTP
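Repeats: one replicate per compound; assay system: rat Arfgap1 catalytic domain, aa 1-136; times: enzyme reaction 120 min at 25 °C after 20 min preincubation; detection: FP of antibody-bound GDP Alexa 633 tracer, ex 620/em 688 nm; benchmarks: high control wells lacking Arfgap1, low control full reaction with DMSO; reagent: human ARF1(Δ1-17)-GTP substrate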
ASAP1 inh: inhibitors of human ASAP1 ArfGAP activity; Q9ULH1; ASAP1-stimulated ARF1 GTP hydrolysis, GDP FP detection; inhibition, % at 16.5 µM; hit rate 0.19% among 360,000; AID 624377; in the data active = inhibition above about 25%;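 also: 0% = vehicle with enzyme and substrate and 100% = no enzyme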
Target sequence (Q9ULH1 325-724 limits assumed): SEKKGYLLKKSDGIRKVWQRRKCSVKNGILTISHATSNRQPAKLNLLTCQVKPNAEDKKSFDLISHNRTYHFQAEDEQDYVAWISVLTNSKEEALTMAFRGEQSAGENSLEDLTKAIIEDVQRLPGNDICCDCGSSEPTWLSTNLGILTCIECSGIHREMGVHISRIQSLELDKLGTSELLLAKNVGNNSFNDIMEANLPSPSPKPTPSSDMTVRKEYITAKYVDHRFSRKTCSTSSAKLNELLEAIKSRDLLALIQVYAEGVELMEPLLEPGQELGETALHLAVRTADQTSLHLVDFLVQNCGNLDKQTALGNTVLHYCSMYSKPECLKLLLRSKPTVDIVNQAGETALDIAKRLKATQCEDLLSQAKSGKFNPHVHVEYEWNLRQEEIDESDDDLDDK
PREPL inhibitor: human PREPL enzyme inhibition; inhibition, % at 5.96 µM; recombinant PREPL, fluorescence polarization activity-based probe; hit rate 0.68% among 320,000; Q4J6C6;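 also: 0% = enzyme with DMSO and 100% = wells lacking enzyme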
PREPL confirm: human PREPL inhibition, confirmation; shares compounds with PREPL inhibitor; recombinant PREPL, fluorescence polarization activity probe; AID 2803; hit rate 67% among 2,000; inhibition, % at 5.96 µM;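 also: 0% = protein with DMSO and 100% = wells lacking protein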
Numbers without * were called inactive; nt = no result given. In the library only some 1.2% were active in any assay of this set; here they are far more common. Rule as the data show it, unless noted: active = inhibition above about 43%; inactive = the rest.

SMILES	IDE cell activ	IDE inh	ARFGAP1 inhibitor	ASAP1 inh	PREPL inhibitor	PREPL confirm
CC1CCC(C(C)C)C(OC(=O)Cn2c(-c3ccc(Cl)cc3)[n+](C)c3ccccc32)C1 (configuration not stated)	12	8	11	-7	43*	47*
CCn1c2ccccc2c2cc(CNCc3ccc(OC)cc3OC)ccc21	-4	-1	12	4	49*	51*
O=C(NCCc1ccccc1)c1ccc2nc(-c3ccco3)c(-c3ccco3)nc2c1	1	-2	nt	nt	74*	74*
Cc1c(N)cccc1N	1	-1	9	-5	50*	15
N#C/C(=C\c1ccncc1)c1nc2ccccc2o1	nt	7	9	9	12	nt
O=C(c1ccco1)[C@@H]1[C@@H]2C(=O)N(c3ccc(Br)cc3)C(=O)[C@@H]2C2c3ccccc3C=CN21 (some centres not stated)	-5	nt	-8	0	nt	nt
COc1ccc(C)cc1-n1nnnc1SCC(=O)c1ccc2c(c1)OCCO2	3	0	0	6	-8	nt
Cc1ccc(NC(=O)Cn2c(-c3ccc(F)cc3)cnc2SCC(=O)Nc2c(C)cccc2C)cc1	3	-2	15	7	47*	13
O=S1(=O)NC(=NCCOCCO)c2ccccc21	-4	-4	-4	1	10	nt
C#CCOCCOCCOCCNc1nc(N2CCN(C(=O)[C@H](CCC(=O)O)n3cc(C(N)Cc4ccc(O)cc4)nn3)CC2)nc(N2CCN(C(=O)[C@H](CCC(=O)O)n3cc(C(N)CC(C)C)nn3)CC2)n1 (some centres not stated)	nt	-2	nt	nt	5	nt
O=C(NC1CCCCC1)OC[C@@H]1CSCCS(=O)(=O)N1	nt	nt	-3	-3	nt	nt
CCN(C(=O)CSc1ccccn1)C1CCCCC1	4	-2	-6	-12	5	nt
Nc1c(S(=O)(=O)O)cc(NC(=O)c2ccccc2)c2c1C(=O)c1ccccc1C2=O	-4	1	nt	nt	65*	55*
CC(C)C[C@@H]1CN=C(N)N1C[C@@H]1CCCN1C[C@H](C)N1C[C@@H](Cc2ccccc2)N(CCCC2CCCC2)C1=N	6	0	8	-1	52*	43
O=C1OC[C@H]2CCCN2C(=O)[C@@H](CC(=O)N(CCO)Cc2ccccc2)C/C=C\CC[C@H]1Cc1ccc(F)cc1	0	-2	-6	2	45*	41
CCOc1ccc(NC(=O)C2CCCN(S(=O)(=O)c3ccc4c(c3)CC(C)N4C(C)=O)C2)cc1 (configuration not stated)	-8	7	-12	20	0	nt
Cc1nc(Cl)c(C(=O)NCCc2ccccc2)c(C)c1[N+](=O)[O-]	5	2	-2	-7	7	nt
CN(C)c1ccc(CNc2ccc3c(c2)ncn3C(C)(C)C)cc1	3	2	0	-7	43*	28
CC(=O)Nc1ccc(C(=O)Cn2c3[n+](c4c(F)c(F)ccc42)CCCCC3)cc1	5	6	14	-2	47*	56*
CC[C@@H](C)[C@@H]1CN([C@@H](CN2CCC[C@H]2CN2C(N)=NC[C@H]2C(C)C)C(C)C)C(=N)N1CCCC1CCCC1	5	1	0	10	54*	50*
Cc1nnc(NC(=O)C2CCN(S(=O)(=O)c3ccc(F)c(F)c3)CC2)o1	4	1	-12	6	10	nt
CC1CC(C)CN(C(=O)c2ccc3c(c2NCCO)C(=O)c2ccccc2C3=O)C1 (configuration not stated)	7	-8	4	2	56*	58*
Cc1ccn2c(NC3CCCC3)c(-c3ccccn3)nc2c1	6	1	-11	8	72*	69*
CCN1CCn2c3c(c4cc(Cl)ccc42)CCCC31 (configuration not stated)	4	2	2	5	38	nt
Cc1ccc(OCC(=O)Nc2ccc(N3CCOCC3)cc2)cc1	6	-1	-3	0	45*	31
SMILES	IDE cell activ	IDE inh	ARFGAP1 inhibitor	ASAP1 inh	PREPL inhibitor	PREPL confirm
O=C(OCC(=O)N1c2ccccc2Sc2ccccc21)c1ccc[n+]([O-])c1	-2	5	18	1	-7	nt
Cc1nn(C)c(Oc2ccccc2)c1CCNS(=O)(=O)c1ccccc1	4	-2	15	-3	1	nt
CC(C)c1nc2sc3c(SCCN(C)C)ncnc3c2c2c1CCC2	-2	nt	1	-9	nt	nt
CN(C)S(=O)(=O)c1cccc(-c2csc(=Nc3ccccc3)n2CCCN2CCOCC2)c1	2	-3	9	0	56*	55*
Cc1[nH]c2ccc(C(=O)NCCCN3CCCCCC3)cc2c1C	2	3	4	2	46*	32
CCOC(=O)c1c(-c2ccc(-c3ccccc3)cc2)csc1NC(=O)C1C2CCC(O2)C1C(=O)O (configuration not stated)	3	3	-12	-13	51*	55*
CCSc1nc2sc3c(c2c(=O)n1-c1ccccc1C)CCN(C)C3	-10	3	-12	-3	1	nt
CCCn1cnc2cc(NCc3ccc(Br)cc3)ccc21	1	2	2	3	49*	46*
Cc1ccc(-c2[nH]nc3c2C(c2ccsc2)C(C#N)=C(N)O3)cc1 (configuration not stated)	-2	1	17	-11	-5	nt
COC(=O)c1c(Cl)c2n3ccccc3c(C)c(-c3ccccc3)c-2c1C(=O)OC	-3	4	-14	-2	49*	27
O=C(C[n+]1ccc(CCSc2ccc(F)cc2)cc1)c1ccccc1	5	-4	nt	nt	53*	44*
Cn1c(=O)c2c(nc(NCc3ccccc3)n2C)n(C)c1=O	-1	-2	-6	7	0	nt
Cc1ccc(CNC(=O)c2ccc3c(=O)[nH]c4c(C(=O)NCC5CCCO5)sc(=S)n4c3c2)cc1 (configuration not stated)	-1	0	4	10	44*	46*
O=C([C@H](Cc1ccccc1)N1C(=O)c2ccccc2C1=O)N1CCOCC1	1	1	9	-6	23	nt
C#CCOCCOCCOCCNc1nc(N2CCN(C(=O)[C@H](Cc3cc4ccccc4[nH]3)n3cc([C@@H](N)C(C)CC)nn3)CC2)nc(N2CCN(C(=O)[C@H](CCCCN)n3cc([C@@H](N)CO)nn3)CC2)n1 (some centres not stated)	nt	8	nt	nt	43	nt
Cc1cccc(CN2CCN(Cc3ccco3)CC2)c1	-3	2	-1	-3	-3	nt
Cc1cc2cc(CNC(=O)c3ccc(Br)o3)ccc2n1C	-2	3	0	0	65*	66*
COc1cccc(-c2nc(N)nc(SC)c2C#N)c1	4	6	9	9	5	nt
CCO[C@H]1OC(C(=O)N2CCN(Cc3ccc4c(c3)OCO4)CC2)=C[C@@H](c2ccc3c(c2)OCO3)[C@@H]1CCCO	-2	-6	2	5	49*	43
CCC(=O)N1CCN(c2ccc(NC(=O)COc3ccc(CC)cc3)cc2)CC1	-4	5	10	8	45*	48*

Screening data from PubChem BioAssay.
